# Experimental data as given in ChEMBL document CHEMBL3632527 (J Med Chem, 2015).
# Calls of active or inactive are those of the source. The rule behind the calls is not given here.
# Key:
# T98G [1] = assay: Cytotoxicity against human T98G cells assessed as cell viability after 48 hrs by cell titer blue staining based fluorescence method
# T98G [2] = assay: Potentiation of antiproliferative activity of PK11195 at 100 uM against human T98G cells incubated for 48 hrs by BrdU enzyme-linked immunosorbent assay; format: functional, cell-based
# T98G [3] = assay: Cytotoxicity against human T98G cells assessed as cell viability in the presence of PK11195 after 48 hrs by cell titer blue staining based fluorescence method
# Translocator protein [4] = target: T1, Translocator protein (Homo sapiens, UniProt P30536); assay: Displacement of [3H]PK11195 from TSPO in human HEK293T cell membranes incubated for 90 mins by competition radioligand binding assay; design: species or system HEK-293T
# T1 sequence (P30536 whole entry): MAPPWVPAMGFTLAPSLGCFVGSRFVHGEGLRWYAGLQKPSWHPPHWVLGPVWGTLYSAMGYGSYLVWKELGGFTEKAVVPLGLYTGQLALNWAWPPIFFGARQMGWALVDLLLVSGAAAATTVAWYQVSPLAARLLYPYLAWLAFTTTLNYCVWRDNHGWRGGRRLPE
# Translocator protein [5] = target: T1, Translocator protein; assay: Displacement of [3H]PK11195 from TSPO in human T98G cell membranes incubated for 90 mins by competition radioligand binding assay
# T98G [6] = assay: Antiproliferative activity against human T98G cells at 1 to 100 uM incubated for 48 hrs by BrdU enzyme-linked immunosorbent assay; format: functional, cell-based
# Summary of the method: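 Basal proliferation of T98G human glioma cells, which carry the Ala147 TSPO genotype without the rs6971 polymorphism, was measured with compounds alone at 1–100 μM.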
# T98G [7] = assay: Potentiation of antiproliferative activity of PK11195 against human T98G cells incubated for 48 hrs by BrdU enzyme-linked immunosorbent assay; format: functional, cell-based
# T98G [8] = assay: Potentiation of antiproliferative activity of PK11195 at 10 uM against human T98G cells incubated for 48 hrs by BrdU enzyme-linked immunosorbent assay; format: functional, cell-based
# T98G [9] = assay: Potentiation of antiproliferative activity of PK11195 at 62.5 uM against human T98G cells incubated for 48 hrs by BrdU enzyme-linked immunosorbent assay; format: functional, cell-based
Compound,Ki (Translocator protein [4]),Ki (Translocator protein [5]),Activity (T98G [1]),Activity (T98G [2]),Activity (T98G [3]),Activity (T98G [6]),EC50 (T98G [7]),Activity (T98G [8]),Activity (T98G [9])
CCN(CC)C(=O)Cn1c(-c2ccc(OC)cc2)nc2c(C)cc(C)nc21,29.1 nM,144 nM,Non-toxic,inactive,Non-toxic,inactive,,,
CCN(CC)C(=O)Cc1c(-c2ccc(OC)cc2)nn2c(C)cc(C)nc12,,,Non-toxic,inactive,Non-toxic,inactive,,,
CCN(CC)C(=O)Cn1c(-c2ccc(OC)cc2)nc2c(C)nc(C)nc21,> 10000 nM,> 10000 nM,Non-toxic,inactive,Non-toxic,inactive,,,

# Further lines, with some results ahead:
Ki (Translocator protein [4]),Ki (Translocator protein [5]),Compound,Activity (T98G [1]),Activity (T98G [2]),Activity (T98G [3]),Activity (T98G [6]),EC50 (T98G [7]),Activity (T98G [8]),Activity (T98G [9])
28.1 nM,806 nM,CCN(CC)C(=O)Cn1c(-c2ccc(OC)cc2)cc2c(C)cc(C)cc21,Non-toxic,,Non-toxic,inactive,14700 nM,Active,
224 nM,398 nM,CCN(CC)C(=O)Cn1c(-c2ccc(OC)cc2)nc2c(C)cc(C)cc21,Non-toxic,,Non-toxic,inactive,,,Active
